The source made the active and inactive calls.
How the values were obtained:
[1] = Efflux ratio of permeability across basolateral to apical side in human Caco2 cells; format: ADME, cell-based; details: Caco-2
[2] = target: 5-hydroxytryptamine receptor 2A (Homo sapiens, UniProt P28223); assay: Agonist activity at recombinant human 5-HT2A receptor expressed in HEK293E cells assessed as induction of intracellular Ca2+ levels after 90 secs by Fluo-4-dye based FLIPR assay; format: cell-based, HEK293
Procedure, shortened: (§1)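 HEK293E cells stably expressing human receptor (VNV isoform for 5-HT2C; ~400−795 fmol/mg protein), grown in DMEM with 10% dialyzed FBS and G418. Cells plated at 20 000/well in serum-free DMEM overnight at 37 °C, then loaded 1 h at room temperature with 5 μM Fluo-4 in HBSS/25 mM HEPES. Eleven compound concentrations added on FLIPR, Ca2+ signal read for 90 s. EC50 from a four-parameter logistic fit, at least triplicate.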

[3] = Drug uptake in Sprague-Dawley rat brain at 30 mg/kg, po measured at 1 hr post dose by LC/MS-MS analysis; format: ADME, organism-based; details: read-out: Drug uptake
Procedure, shortened: (§2)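 Male rats given 30 mg/kg orally in 0.15% docusate sodium/2% PVP-K/97.85% water. Plasma and brain were sampled at a single time point after dosing. Brain was diluted 1:2 (vol/weight) with water before homogenization (dilution factor 3). Concentrations were measured by LC/MS−MS after acetonitrile protein precipitation. Values are the average of three animals; B/P is the brain to plasma ratio.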

[4] = target: T1, 5-hydroxytryptamine receptor 2C (Homo sapiens, UniProt P28335); assay: Agonist activity at recombinant human 5-HT2C receptor expressed in HEK293E cells assessed as induction of intracellular Ca2+ levels after 90 secs by Fluo-4-dye based FLIPR assay; format: functional, cell-based, HEK293; procedure, shortened: as §1
T1 sequence (P28335 whole entry): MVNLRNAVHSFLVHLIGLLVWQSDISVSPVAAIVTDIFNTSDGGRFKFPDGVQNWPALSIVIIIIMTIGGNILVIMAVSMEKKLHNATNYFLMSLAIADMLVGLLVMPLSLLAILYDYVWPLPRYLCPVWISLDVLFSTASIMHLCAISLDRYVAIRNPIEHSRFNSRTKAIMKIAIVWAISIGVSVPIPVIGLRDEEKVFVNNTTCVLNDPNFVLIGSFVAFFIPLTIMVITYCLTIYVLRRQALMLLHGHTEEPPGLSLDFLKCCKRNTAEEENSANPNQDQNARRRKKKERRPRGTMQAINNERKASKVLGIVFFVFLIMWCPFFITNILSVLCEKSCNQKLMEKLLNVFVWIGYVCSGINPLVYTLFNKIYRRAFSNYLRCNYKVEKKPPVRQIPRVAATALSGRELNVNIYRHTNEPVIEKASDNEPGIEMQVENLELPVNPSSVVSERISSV

[5] = Metabolic stability in rat liver microsomes assessed as parent compound remaining at […] after 10 mins; format: ADME, microsome; details: read-out: Stability
[6] = Ratio of drug uptake in Sprague-Dawley rat brain to plasma at 30 mg/kg, po measured at 1 hr post dose by LC/MS-MS analysis; format: ADME, organism-based; details: read-out: BPR; procedure, shortened: as §2
[7] = Protein binding in human plasma; format: ADME, cell-free; details: read-out: PPB (converted)
[8] = target: T2, 5-hydroxytryptamine receptor 2B (Homo sapiens, UniProt P41595); assay: Agonist activity at recombinant human 5-HT2B receptor expressed in HEK293E cells assessed as induction of intracellular Ca2+ levels after 90 secs by Fluo-4-dye based FLIPR assay; format: cell-based, HEK293; procedure, shortened: as §1
[9] = Permeability of compound at pH 5.5 by PAMPA; format: physicochemical; details: read-out: permeability
[10] = Permeability across apical to basolateral side in human Caco2 cells; format: ADME, cell-based; details: Caco-2, read-out: permeability
[11] = Permeability across basolateral to apical side in human Caco2 cells; format: ADME, cell-based; details: Caco-2, read-out: permeability
[12] = Protein binding in rat plasma; format: ADME, cell-free; details: read-out: PPB (converted)
[13] = Metabolic stability in human liver microsomes assessed as parent compound remaining at […] after 10 mins; format: ADME, microsome; details: read-out: Stability
[14] = target: T3, 5-hydroxytryptamine receptor 2C (Homo sapiens) (UniProt P28335); assay: Intrinsic activity at recombinant human 5-HT2C receptor expressed in HEK293E cells assessed as induction of intracellular Ca2+ levels after 90 secs by Fluo-4-dye based FLIPR assay relative to serotonin; format: functional, cell-based; details: HEK293
T3 sequence (whole entry): T1 sequence (P28335 whole entry)
Procedure, shortened: (§3)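 FLIPR Fluo-4 Ca2+ assay in HEK293E cells stably expressing the human receptor (VNV isoform for 5-HT2C), eleven-point concentration series, 90 s read. Response normalized to 3 μM serotonin on the same plate (defined as IA = 1). Intrinsic activity taken from a four-parameter logistic fit.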

[15] = Plasma concentration in Sprague-Dawley rat at 30 mg/kg, po measured at 1 hr post dose by LC/MS-MS analysis; format: ADME, organism-based; procedure, shortened: as §2
[16] = Permeability of compound at pH 7.4 by PAMPA; format: physicochemical; details: read-out: permeability
[17] = Half life in rat microsomes; format: ADME, Microsome
[18] = Half life in human microsomes; format: ADME, Microsome
[19] = Ratio of drug uptake in Sprague-Dawley rat brain to plasma at 30 mg/kg, po measured at 2 hrs post dose by LC/MS-MS analysis; format: ADME, organism-based; details: read-out: BPR; procedure, shortened: as §2
[20] = Plasma concentration in Sprague-Dawley rat at 30 mg/kg, po measured at 2 hrs post dose by LC/MS-MS analysis; format: ADME, organism-based; procedure, shortened: as §2
[21] = Drug uptake in Sprague-Dawley rat brain at 30 mg/kg, po measured at 2 hrs post dose by LC/MS-MS analysis; format: ADME, organism-based; details: read-out: Drug uptake; procedure, shortened: as §2
[22] = test system: Rattus norvegicus; assay: Antiobesity activity in ad libitum feeding Sprague-Dawley rat model assessed as reduction in food pellet consumption at 30 mg/kg, po administered at 60 mins prior to the onset of the dark cycle followed by incubation for first 8 hrs in light cycle and 12 hrs in dark cycle; format: functional; set-up: scale not given: the % may be the effect or the level left
Procedure, shortened: (§4)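 Male Sprague Dawley rats (~225 g; n = 6), trained in operant chambers, dosed orally with compound or vehicle (14% PPG, 1% Tween, 85% water) 60 min before dark onset. Food intake was monitored in individual boxes for 20 h (12 h dark plus first 8 h light). Percent reduction was computed from drug-treated versus vehicle-treated total intake.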

[23] = Plasma concentration in Sprague-Dawley rat at 30 mg/kg, po measured at 3 hrs post dose by LC/MS-MS analysis; format: ADME, organism-based; procedure, shortened: as §2
[24] = test system: Rattus norvegicus; assay: Antiobesity activity in ad libitum feeding Sprague-Dawley rat model assessed as reduction in food intake at 30 mg/kg, po administered at 60 mins prior to the onset of the dark cycle followed by incubation for first 8 hrs in light cycle and 12 hrs in dark cycle in presence of 5-HT2C anatgonist SB-243213; format: functional; set-up: scale not given: the % may be the effect or the level left
[25] = Drug uptake in Sprague-Dawley rat brain at 30 mg/kg, po measured at 3 hrs post dose by LC/MS-MS analysis; format: ADME, organism-based; details: read-out: Drug uptake; procedure, shortened: as §2
[26] = test system: Rattus norvegicus; assay: Antiobesity activity in ad libitum feeding Sprague-Dawley rat model assessed as reduction in food pellet consumption at 3 to 10 mg/kg, po administered at 60 mins prior to the onset of the dark cycle measured at first 4 hrs post last dose; format: functional, organism-based
Procedure, shortened: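 Male Sprague Dawley rats (n = 6) dosed orally 60 min before dark onset with 3 or 10 mg/kg, in vehicle of 14% PPG, 1% Tween, 85% water. Food pellet consumption was recorded in operant boxes and compared with vehicle over the first 4 h.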

[27] = test system: Rattus norvegicus; assay: Antiobesity activity in ad libitum feeding Sprague-Dawley rat model assessed as reduction in food pellet consumption administered po at 60 mins prior to the onset of the dark cycle followed by incubation for first 8 hrs in light cycle and 12 hrs in dark cycle; format: functional, organism-based; procedure, shortened: as §4
[28] = test system: Rattus norvegicus; assay: Toxicity in ad libitum feeding Sprague-Dawley rat model assessed as reduction in water intake at 3 to 30 mg/kg, po administered at 60 mins prior to the onset of the dark cycle followed by incubation for first 8 hrs in light cycle and 12 hrs in dark cycle; format: organism-based; details: in vivo
[29] = test system: Rattus norvegicus; assay: Antiobesity activity in ad libitum feeding Sprague-Dawley rat model assessed as reduction in food intake at 30 mg/kg, po administered at 60 mins prior to the onset of the dark cycle followed by incubation for first 8 hrs in light cycle and 12 hrs in dark cycle; format: functional; set-up: scale not given: the % may be the effect or the level left; procedure, shortened: as §4
[30] = test system: Rattus norvegicus; assay: Toxicity in ad libitum feeding Sprague-Dawley rat model assessed as effect on locomotor activity at 3 to 30 mg/kg, po administered at 60 mins prior to the onset of the dark cycle followed by incubation for first 8 hrs in light cycle and 12 hrs in dark cycle; format: organism-based; details: in vivo
[31] = target: T2, 5-hydroxytryptamine receptor 2B; assay: Intrinsic activity at recombinant human 5-HT2B receptor expressed in HEK293E cells assessed as induction of intracellular Ca2+ levels after 90 secs by Fluo-4-dye based FLIPR assay relative to serotonin; format: functional, cell-based; details: HEK293; procedure, shortened: as §3
[32] = Ratio of drug uptake in Sprague-Dawley rat brain to plasma at 30 mg/kg, po measured at 3 hrs post dose by LC/MS-MS analysis; format: ADME, organism-based; details: read-out: BPR; procedure, shortened: as §2

Chain of 5-hydroxytryptamine receptor 2A (P28223 whole entry, canonical isoform): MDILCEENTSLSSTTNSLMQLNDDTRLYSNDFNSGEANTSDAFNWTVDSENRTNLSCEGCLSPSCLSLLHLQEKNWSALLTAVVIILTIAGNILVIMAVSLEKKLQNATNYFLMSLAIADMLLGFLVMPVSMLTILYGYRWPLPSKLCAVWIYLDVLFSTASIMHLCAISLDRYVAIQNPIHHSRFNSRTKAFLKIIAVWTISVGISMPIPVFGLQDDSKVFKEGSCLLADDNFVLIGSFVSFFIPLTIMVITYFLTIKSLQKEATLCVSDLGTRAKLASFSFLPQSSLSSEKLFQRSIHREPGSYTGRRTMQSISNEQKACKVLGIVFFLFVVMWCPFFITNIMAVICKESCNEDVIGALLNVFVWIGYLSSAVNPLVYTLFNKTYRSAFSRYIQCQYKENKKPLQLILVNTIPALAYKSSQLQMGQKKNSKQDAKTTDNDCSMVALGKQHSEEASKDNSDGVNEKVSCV
T2 sequence (P41595 whole entry): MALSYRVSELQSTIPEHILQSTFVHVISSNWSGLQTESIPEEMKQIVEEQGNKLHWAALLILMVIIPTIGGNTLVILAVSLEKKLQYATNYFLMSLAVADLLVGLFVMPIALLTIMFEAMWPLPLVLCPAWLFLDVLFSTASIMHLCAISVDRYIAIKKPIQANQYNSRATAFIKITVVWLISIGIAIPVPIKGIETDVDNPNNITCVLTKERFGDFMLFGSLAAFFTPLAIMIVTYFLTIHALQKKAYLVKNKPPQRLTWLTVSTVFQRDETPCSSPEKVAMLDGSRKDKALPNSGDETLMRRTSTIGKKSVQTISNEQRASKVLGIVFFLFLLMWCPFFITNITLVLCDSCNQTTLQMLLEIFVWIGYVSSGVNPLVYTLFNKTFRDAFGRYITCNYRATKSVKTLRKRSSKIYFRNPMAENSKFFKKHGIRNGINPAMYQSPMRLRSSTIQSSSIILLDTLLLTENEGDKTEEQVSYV

efflux ratio [1] | EC50 [2] [nM] | EC50 [4] [nM] | remaining at 10 min [5] [%] | fraction unbound [7] | EC50 [8] [µM] | Papp [9] [×10⁻⁶ cm/s] | Papp A→B [10] [×10⁻⁶ cm/s] | Papp B→A [11] [×10⁻⁶ cm/s] | fraction unbound [12] | remaining at 10 min [13] [%] | Intrinsic activity [14] | Papp [16] [×10⁻⁶ cm/s] | half-life [17] [min] | half-life [18] [min] | SMILES | other results
1.3 | > 10000 | 12 | 44 | 0.017 | > 10 | 62.4 | 17.2 | 21.9 | 0.075 | 76 | 0.9 | 49.2 | 11 | 41 | Cc1[nH]c(-c2cccc3ccccc23)cc1C(=O)N1CCC(CO)CC1 | concentration at 1 h [3]: 202 nM; Kp at 1 h [6]: 0.2; concentration at 1 h [15]: 1140 nM
0.5 | 75 | 6 | 37 | 0.023 | > 10 | 58.8 | 32.3 | 16.8 | 0.076 | 92 | 1 | 61.3 | 8 | 36 | Cn1nc(-c2cccc3ccccc23)cc1C(=O)N1CCC(CO)CC1 | Kp at 2 h [19]: 0.3; concentration at 2 h [20]: 2480 nM; concentration at 2 h [21]: 721 nM
0.7 | 635 | 5 |  | 0.062 | 0.048 | 72.7 | 77.7 | 52.8 | 0.079 | 61 | 0.8 | 88.9 | 25 | 16 | CCn1nc(-c2cccc3cccnc23)cc1-c1ccc(N)nn1 | Activity [22]: 24%; concentration at 3 h [23]: 7.54 µM; Activity [24]: 12%; concentration at 3 h [25]: 3.92 µM; Activity [26]: Active; Activity [27]: Dose-dependent effect; Activity [28]: Non-Toxic; Activity [29]: 38%; Activity [30]: Non-Toxic; Intrinsic activity [31]: 0.2; Kp at 3 h [32]: 0.9

— ChEMBL document CHEMBL4011636, “Utilization of an Active Site Mutant Receptor for the Identification of Potent and Selective Atypical 5-HT2C Receptor Agonists” (J Med Chem, 2017)
